Results: ChEMBL document CHEMBL1944596, “7,8-dichloro-1-oxo-β-carbolines as a versatile scaffold for the development of potent and selective kinase inhibitors with unusual binding modes” (J Med Chem, 2012)

Assays:
[1] = target: Tyrosine-protein kinase Fes/Fps (Homo sapiens) (UniProt P07332); assay: Binding affinity to FES assessed as change in thermal denaturation at 10 uM by thermal stability shift assay
Method in brief: (§1)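 Each compound was screened across a kinase panel by thermal stability shift assay. The read-out was the shift in protein melting temperature (ΔTm, in °C) relative to the unliganded kinase. A ΔTm of 4.0 °C served as the hit cutoff.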

[2] = target: T1, Serine/threonine-protein kinase 17A (Homo sapiens) (UniProt Q9UEE5); assay: Binding affinity to DRAK1 assessed as change in thermal denaturation at 10 uM by thermal stability shift assay; method in brief: as §1
T1 sequence (whole entry): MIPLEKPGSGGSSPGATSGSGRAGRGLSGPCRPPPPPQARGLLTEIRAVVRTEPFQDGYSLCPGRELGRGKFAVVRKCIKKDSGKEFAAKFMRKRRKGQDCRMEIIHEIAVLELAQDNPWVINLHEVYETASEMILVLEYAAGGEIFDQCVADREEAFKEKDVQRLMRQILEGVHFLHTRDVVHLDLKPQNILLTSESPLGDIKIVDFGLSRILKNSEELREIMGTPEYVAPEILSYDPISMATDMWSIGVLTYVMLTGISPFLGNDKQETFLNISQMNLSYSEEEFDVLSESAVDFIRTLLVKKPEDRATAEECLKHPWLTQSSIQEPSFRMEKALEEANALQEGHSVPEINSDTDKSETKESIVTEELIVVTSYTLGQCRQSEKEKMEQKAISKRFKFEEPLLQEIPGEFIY

[3] = target: Serine/threonine-protein kinase PLK1 (Homo sapiens) (UniProt P53350); assay: Binding affinity to PLK1 assessed as change in thermal denaturation at 10 uM by thermal stability shift assay; method in brief: as §1
[4] = target: Dual specificity protein kinase CLK1 (Homo sapiens) (UniProt P49759); assay: Binding affinity to CLK1 assessed as change in thermal denaturation at 10 uM by thermal stability shift assay; method in brief: as §1
[5] = target: T2, Serine/threonine-protein kinase 17B (Homo sapiens) (UniProt O94768); assay: Binding affinity to DRAK2 assessed as change in thermal denaturation at 10 uM by thermal stability shift assay; method in brief: as §1
T2 sequence (whole entry): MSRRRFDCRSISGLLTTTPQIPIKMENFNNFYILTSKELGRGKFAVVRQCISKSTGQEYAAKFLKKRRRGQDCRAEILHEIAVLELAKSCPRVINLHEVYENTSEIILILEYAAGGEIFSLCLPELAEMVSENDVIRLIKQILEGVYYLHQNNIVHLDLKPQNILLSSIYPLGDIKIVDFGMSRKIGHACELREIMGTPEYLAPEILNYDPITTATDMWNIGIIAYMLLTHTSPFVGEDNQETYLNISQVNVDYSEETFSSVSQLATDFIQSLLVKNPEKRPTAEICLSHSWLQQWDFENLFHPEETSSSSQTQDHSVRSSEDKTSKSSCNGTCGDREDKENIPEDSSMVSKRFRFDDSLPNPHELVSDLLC

[6] = target: Glycogen synthase kinase-3 beta (Homo sapiens) (UniProt P49841); assay: Binding affinity to GSK3-beta assessed as change in thermal denaturation at 10 uM by thermal stability shift assay; method in brief: as §1
[7] = target: Protein kinase C gamma type (Homo sapiens) (UniProt P05129); assay: Binding affinity to PKCgamma assessed as change in thermal denaturation at 10 uM by thermal stability shift assay; method in brief: as §1
[8] = target: TGF-beta receptor type-2 (Homo sapiens) (UniProt P37173); assay: Binding affinity to TGFBR2 assessed as change in thermal denaturation at 10 uM by thermal stability shift assay; method in brief: as §1
[9] = target: T3, cAMP-dependent protein kinase catalytic subunit PRKX (Homo sapiens) (UniProt P51817); assay: Binding affinity to PRKX assessed as change in thermal denaturation at 10 uM by thermal stability shift assay; method in brief: as §1
T3 sequence (whole entry): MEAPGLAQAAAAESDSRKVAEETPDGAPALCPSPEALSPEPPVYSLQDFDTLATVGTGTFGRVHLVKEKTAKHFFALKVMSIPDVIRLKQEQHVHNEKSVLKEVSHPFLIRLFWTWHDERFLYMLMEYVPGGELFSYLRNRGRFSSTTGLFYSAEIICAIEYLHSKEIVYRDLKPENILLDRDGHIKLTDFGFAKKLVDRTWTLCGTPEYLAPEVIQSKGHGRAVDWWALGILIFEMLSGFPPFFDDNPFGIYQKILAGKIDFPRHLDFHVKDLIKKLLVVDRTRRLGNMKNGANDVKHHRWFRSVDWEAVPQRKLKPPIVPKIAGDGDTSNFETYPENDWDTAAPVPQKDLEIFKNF

[10] = target: BMP-2-inducible protein kinase (Homo sapiens) (UniProt Q9NSY1); assay: Binding affinity to BIKE assessed as change in thermal denaturation at 10 uM by thermal stability shift assay; method in brief: as §1
[11] = target: T4, Myosin light chain kinase family member 4 (Homo sapiens) (UniProt Q86YV6); assay: Binding affinity to SGK085 assessed as change in thermal denaturation at 10 uM by thermal stability shift assay; method in brief: as §1
T4 sequence (whole entry): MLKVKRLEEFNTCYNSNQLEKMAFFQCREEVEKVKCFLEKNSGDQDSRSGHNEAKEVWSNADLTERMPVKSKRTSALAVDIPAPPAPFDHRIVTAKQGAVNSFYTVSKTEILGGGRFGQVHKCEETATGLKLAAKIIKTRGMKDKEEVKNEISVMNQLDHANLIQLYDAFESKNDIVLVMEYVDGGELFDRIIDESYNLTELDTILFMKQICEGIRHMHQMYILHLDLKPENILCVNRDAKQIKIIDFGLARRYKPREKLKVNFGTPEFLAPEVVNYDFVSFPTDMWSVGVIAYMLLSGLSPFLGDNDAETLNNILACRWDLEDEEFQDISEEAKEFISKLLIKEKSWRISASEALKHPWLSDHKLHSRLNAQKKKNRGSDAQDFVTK

[12] = target: Death-associated protein kinase 3 (Homo sapiens) (UniProt O43293); assay: Binding affinity to N-terminus His6-tagged DAPK3 expressed in Escherichia coli BL21 (DE3) cells coexpressing pCOEX assessed as change in thermal denaturation at 10 uM by thermal stability shift assay
Method in brief: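 DAPK3 was expressed in E. coli grown in TB with kanamycin and chloramphenicol at 37 °C, cooled to 25 °C, and induced with 0.5 mM IPTG. Binding was read as thermal-shift ΔTm in °C.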

[13] = target: Serine/threonine-protein kinase pim-1 (Homo sapiens, UniProt P11309); assay: Binding affinity to PIM1 assessed as change in thermal denaturation at 10 uM by thermal stability shift assay; method in brief: as §1
[14] = target: AP2-associated protein kinase 1 (Homo sapiens) (UniProt Q2M2I8); assay: Binding affinity to AAK1 assessed as change in thermal denaturation at 10 uM by thermal stability shift assay; method in brief: as §1
[15] = Binding affinity to RSK4beta assessed as change in thermal denaturation at 10 uM by thermal stability shift assay; method in brief: as §1

Chain of Tyrosine-protein kinase Fes/Fps (Homo sapiens) (P07332 whole entry): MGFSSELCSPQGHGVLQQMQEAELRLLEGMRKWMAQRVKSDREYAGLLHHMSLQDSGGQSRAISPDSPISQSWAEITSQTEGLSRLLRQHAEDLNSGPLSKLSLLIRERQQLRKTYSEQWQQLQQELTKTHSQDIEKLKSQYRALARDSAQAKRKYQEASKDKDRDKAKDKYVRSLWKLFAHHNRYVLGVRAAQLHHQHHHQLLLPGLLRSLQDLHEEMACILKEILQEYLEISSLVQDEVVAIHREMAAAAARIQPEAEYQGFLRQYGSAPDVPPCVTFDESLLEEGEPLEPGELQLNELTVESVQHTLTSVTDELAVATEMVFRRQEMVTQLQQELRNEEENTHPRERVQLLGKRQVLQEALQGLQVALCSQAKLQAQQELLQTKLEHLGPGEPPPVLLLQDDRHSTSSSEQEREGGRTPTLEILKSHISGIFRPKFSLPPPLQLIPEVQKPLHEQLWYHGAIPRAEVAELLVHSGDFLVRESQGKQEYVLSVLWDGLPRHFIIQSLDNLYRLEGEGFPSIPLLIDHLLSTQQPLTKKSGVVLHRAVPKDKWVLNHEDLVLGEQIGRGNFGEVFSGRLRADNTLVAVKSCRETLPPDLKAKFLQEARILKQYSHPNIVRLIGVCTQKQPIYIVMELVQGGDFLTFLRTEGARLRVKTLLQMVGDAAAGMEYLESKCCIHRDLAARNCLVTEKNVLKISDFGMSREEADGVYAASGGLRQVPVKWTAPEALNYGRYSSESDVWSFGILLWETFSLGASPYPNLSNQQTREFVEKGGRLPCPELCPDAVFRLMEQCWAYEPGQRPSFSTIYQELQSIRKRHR
Chain of Serine/threonine-protein kinase PLK1 (Homo sapiens) (P53350 whole entry): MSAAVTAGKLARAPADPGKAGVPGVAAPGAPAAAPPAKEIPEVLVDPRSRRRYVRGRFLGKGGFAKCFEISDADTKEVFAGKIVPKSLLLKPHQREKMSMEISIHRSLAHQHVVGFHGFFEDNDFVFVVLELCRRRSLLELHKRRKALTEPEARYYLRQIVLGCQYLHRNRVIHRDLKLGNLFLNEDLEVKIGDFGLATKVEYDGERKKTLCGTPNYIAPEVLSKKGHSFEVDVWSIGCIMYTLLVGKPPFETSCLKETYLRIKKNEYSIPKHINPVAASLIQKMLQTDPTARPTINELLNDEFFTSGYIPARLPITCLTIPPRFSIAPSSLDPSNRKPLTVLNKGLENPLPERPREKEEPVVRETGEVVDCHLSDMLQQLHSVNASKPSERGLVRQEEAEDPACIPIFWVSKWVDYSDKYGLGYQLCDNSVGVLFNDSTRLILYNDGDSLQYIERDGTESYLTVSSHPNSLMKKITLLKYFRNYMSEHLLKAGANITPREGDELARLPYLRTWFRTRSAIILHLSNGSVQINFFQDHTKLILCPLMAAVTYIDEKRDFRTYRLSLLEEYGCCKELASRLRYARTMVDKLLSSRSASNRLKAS
Chain of Dual specificity protein kinase CLK1 (Homo sapiens) (P49759 whole entry, looked up): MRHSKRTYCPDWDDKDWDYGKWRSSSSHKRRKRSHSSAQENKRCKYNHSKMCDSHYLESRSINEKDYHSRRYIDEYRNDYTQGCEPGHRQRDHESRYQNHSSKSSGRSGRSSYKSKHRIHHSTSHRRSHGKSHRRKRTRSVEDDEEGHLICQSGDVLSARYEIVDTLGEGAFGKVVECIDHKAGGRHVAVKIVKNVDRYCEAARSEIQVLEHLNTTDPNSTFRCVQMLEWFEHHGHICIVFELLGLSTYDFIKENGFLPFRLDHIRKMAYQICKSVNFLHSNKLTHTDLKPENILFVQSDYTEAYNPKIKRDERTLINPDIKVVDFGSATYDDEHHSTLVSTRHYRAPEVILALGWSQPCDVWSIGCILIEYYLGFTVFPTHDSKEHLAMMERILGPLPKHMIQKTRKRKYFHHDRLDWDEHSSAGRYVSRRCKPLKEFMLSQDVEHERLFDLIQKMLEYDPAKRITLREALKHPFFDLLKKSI
Chain of TGF-beta receptor type-2 (Homo sapiens) (P37173 whole entry): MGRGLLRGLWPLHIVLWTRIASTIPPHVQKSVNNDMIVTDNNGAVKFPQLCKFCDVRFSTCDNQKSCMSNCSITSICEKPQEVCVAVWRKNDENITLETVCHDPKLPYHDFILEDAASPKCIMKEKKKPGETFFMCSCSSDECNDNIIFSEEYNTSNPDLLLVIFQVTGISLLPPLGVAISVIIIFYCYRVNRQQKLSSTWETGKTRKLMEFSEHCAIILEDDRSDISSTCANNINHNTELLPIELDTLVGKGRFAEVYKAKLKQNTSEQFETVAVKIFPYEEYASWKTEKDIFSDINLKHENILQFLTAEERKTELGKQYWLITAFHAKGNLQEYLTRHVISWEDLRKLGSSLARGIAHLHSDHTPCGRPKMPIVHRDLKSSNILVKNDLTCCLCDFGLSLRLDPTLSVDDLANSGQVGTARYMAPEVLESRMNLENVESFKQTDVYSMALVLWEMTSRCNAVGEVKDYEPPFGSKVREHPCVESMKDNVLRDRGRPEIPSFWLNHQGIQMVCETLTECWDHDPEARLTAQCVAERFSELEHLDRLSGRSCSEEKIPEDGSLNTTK
Chain of Glycogen synthase kinase-3 beta (Homo sapiens) (P49841 whole entry, looked up): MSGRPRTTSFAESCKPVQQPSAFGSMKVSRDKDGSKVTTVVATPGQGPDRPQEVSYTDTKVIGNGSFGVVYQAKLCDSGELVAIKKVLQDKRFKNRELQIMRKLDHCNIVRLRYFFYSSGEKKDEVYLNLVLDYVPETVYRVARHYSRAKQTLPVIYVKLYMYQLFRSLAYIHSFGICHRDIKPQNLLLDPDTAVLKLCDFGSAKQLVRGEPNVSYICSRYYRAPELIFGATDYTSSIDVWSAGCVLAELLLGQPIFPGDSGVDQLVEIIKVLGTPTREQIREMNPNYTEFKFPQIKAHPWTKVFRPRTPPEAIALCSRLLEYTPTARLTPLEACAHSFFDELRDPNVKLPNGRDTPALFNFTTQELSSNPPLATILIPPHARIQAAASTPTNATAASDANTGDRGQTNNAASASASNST
Chain of Death-associated protein kinase 3 (Homo sapiens) (O43293 whole entry, looked up): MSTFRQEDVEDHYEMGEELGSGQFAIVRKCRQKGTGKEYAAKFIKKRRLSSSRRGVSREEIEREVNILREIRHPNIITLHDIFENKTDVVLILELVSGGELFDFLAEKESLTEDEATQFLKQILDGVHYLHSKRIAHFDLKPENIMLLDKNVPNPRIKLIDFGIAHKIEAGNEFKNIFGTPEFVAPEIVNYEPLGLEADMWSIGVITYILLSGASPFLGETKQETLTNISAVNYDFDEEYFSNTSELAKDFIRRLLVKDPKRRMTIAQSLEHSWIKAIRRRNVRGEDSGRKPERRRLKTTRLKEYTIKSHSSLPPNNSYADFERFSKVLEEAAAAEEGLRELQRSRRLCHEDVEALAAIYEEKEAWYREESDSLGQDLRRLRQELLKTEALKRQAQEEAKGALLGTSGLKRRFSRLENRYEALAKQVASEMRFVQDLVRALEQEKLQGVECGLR
Chain of AP2-associated protein kinase 1 (Homo sapiens) (Q2M2I8 whole entry, looked up): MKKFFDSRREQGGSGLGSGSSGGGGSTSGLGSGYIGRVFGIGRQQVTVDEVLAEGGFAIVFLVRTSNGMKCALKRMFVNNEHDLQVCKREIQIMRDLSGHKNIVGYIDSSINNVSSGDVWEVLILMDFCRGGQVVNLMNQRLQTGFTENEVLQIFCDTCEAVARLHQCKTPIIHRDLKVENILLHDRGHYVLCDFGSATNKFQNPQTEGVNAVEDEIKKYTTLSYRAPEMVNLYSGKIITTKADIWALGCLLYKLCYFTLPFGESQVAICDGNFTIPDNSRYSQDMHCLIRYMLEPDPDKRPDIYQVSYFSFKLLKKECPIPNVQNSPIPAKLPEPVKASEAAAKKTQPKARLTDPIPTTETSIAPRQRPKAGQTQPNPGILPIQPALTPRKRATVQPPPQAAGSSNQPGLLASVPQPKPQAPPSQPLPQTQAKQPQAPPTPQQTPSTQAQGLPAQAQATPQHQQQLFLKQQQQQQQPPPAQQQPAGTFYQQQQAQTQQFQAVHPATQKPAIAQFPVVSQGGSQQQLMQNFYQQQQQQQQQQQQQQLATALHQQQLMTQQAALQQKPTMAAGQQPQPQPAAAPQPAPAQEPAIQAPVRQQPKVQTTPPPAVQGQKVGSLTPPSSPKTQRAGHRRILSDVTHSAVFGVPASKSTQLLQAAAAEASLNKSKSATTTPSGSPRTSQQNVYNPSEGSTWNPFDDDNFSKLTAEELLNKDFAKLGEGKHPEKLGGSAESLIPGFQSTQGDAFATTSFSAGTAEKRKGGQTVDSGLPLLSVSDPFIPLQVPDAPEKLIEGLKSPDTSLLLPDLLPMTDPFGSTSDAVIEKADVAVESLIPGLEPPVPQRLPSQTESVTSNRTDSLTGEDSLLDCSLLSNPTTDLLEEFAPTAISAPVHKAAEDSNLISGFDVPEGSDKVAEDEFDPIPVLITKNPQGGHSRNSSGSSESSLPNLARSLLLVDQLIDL

| Structure (SMILES) | ΔTm [1] [°C] | ΔTm [2] [°C] | ΔTm [3] [°C] | ΔTm [4] [°C] | ΔTm [5] [°C] | ΔTm [6] [°C] | ΔTm [7] [°C] | ΔTm [8] [°C] | ΔTm [9] [°C] | ΔTm [10] [°C] | ΔTm [11] [°C] | ΔTm [13] [°C] | ΔTm [14] [°C] | ΔTm [15] [°C] | ΔTm [12] [°C] |
| --- | --- | --- | --- | --- | --- | --- | --- | --- | --- | --- | --- | --- | --- | --- | --- |
| Cn1c2c(c3ccc(Cl)c(Cl)c31)C(C#N)C1(CCN(C(=O)OC(C)(C)C)CC1)NC2=O (racemic) | 0.4 | 0.6 | 0.5 | 0.5 | 0 | -0.2 | 0.2 |  | 0.3 | 0 | 0 | 0.8 | 0.3 | -0.4 | -0.2 |
| CC1(C)NC(=O)c2[nH]c3c(Cl)c(Cl)ccc3c2C1C#N (configuration not stated) | -0.2 | 3 | 4 | 5.3 | 2.1 | 4.7 | 0.7 | 6.8 | 1.2 | 1.2 | 3.1 | 3.5 | 1.1 | 0.1 | 2 |
| Cn1c2c(c3ccc(Cl)c(Cl)c31)C(CN)C(C)(C)NC2=O (racemic) | 0.3 | 7.5 | -0.6 | 5.1 | 6.4 | 0.6 | 1.7 | 3 | 3.3 | 1.7 | 0.2 | 3.6 | 0.8 | 0.7 | 3.6 |
| Cn1c2c(c3ccc(Cl)c(Cl)c31)C(C#N)C1(CCNCC1)NC2=O (racemic) | 4 | 4.3 | 1.4 | 7 | 3.4 | 3.9 | 6.1 |  | 5.8 | 1 | 3.5 | 10.7 | 1.5 | 0.8 | 10.6 |

Continued, in another order:

| ΔTm [1] [°C] | ΔTm [2] [°C] | ΔTm [3] [°C] | ΔTm [4] [°C] | ΔTm [5] [°C] | ΔTm [6] [°C] | ΔTm [7] [°C] | ΔTm [8] [°C] | ΔTm [9] [°C] | ΔTm [10] [°C] | ΔTm [11] [°C] | ΔTm [13] [°C] | ΔTm [14] [°C] | ΔTm [15] [°C] | Structure (SMILES) | ΔTm [12] [°C] |
| --- | --- | --- | --- | --- | --- | --- | --- | --- | --- | --- | --- | --- | --- | --- | --- |
| 0 | 2 | 1.3 | 4.8 | 2.6 | 2.5 | 0.5 | 2.2 | 0.7 | 1.3 | 0.1 | 3.8 | 1.5 | 0.1 | Cn1c2c(c3ccc(Cl)c(Cl)c31)C(C#N)C1(CCCC1)NC2=O (configuration not stated) | 1.5 |
| -0.3 | 5.8 | 4.9 | 6.4 | 4.8 | 5.6 | 1.7 | 8.1 | 2.8 | 2.8 | 2 | 5.7 | 2.2 | 2.3 | Cn1c2c(c3ccc(Cl)c(Cl)c31)C(C#N)C(C)(C)NC2=O (configuration not stated) | 3.4 |
| 0.2 | 3.5 | 3.1 | 3.9 | 2.2 | 4.6 | 1.2 | 10.4 | 0.3 | 5.3 | 5.5 | 1.6 | 3.9 | 1.4 | Cn1c2c(Cl)c(Cl)ccc2c2cn[nH]c(=O)c21 | 4 |
| 0 | 2.7 | 0.8 | 4.6 | 1.7 | 3.4 | 1 | 2.6 | 1.4 | 2.3 | 0.5 | 4.8 | 2.6 | 0 | Cn1c2c(c3ccc(Cl)c(Cl)c31)C(C#N)C1(CCOCC1)NC2=O (configuration not stated) | 3.1 |
| -0.4 | 2.2 | 0.3 | 5.4 | 2.3 | 2.6 | 1.3 |  | 1 | 1.1 | 1.2 | 4.9 | 2.4 | -0.2 | N#CC1c2c([nH]c3c(Cl)c(Cl)ccc23)C(=O)NC12CCCCC2 (racemic) | 3.4 |
